Platelet DG rel – inhibitors of platelet dense granule secretion, primary screen, cell-based, MLPCN, human platelets; inhibition, %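 (compounds screened at 7.5 µM in platelet-rich plasma)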; 300,000 compounds, 0.22% hits; AID 1663, 2009; human platelet-rich plasma, SFLLRN dense granule ATP release, luminescence;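 active = mean replicate score, as percent of positive control, at or above 50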
TRPC4 inh – inhibitors of mouse TRPC4 channel, primary screen, Fluo4 calcium, HEK293 TRPC4beta/mu-opioid cells; DAMGO-evoked Fluo4 calcium flux; stronger effect = lower value; B-score at 10 µM; AID 2247, 2010; 300,000 compounds, 0.39% hits; Short transient receptor potential channel 4 (Mus musculus), Q9QUQ5;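 active = B-score over 3 SD under the library average, no early fluorescence shift, positive overall ratio signal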
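Assay system: TRPC4beta/mu-opioid receptor HEK293 cell line; compound dosing: single concentration per test compound; detection: Fluo4 Ca2+ flux fluorescence; evaluation: per-well B score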
TRPC4 potent – positive allosteric modulators of TRPC4, primary screen, cell-based, mouse TRPC4beta, HEK293 mu-opioid, Fluo-4 calcium. B-score at 10 µM. 310,000 compounds, 0.42% hits. Short transient receptor potential channel 4 (Mus musculus), Q9QUQ5. DAMGO EC20, Fluo-4 Ca2+ flux; stronger effect = higher value;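 active = B-score of calcium response area above 5 SD of library B-scores, with initial fluorescence ratio within 5 SD of library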
TRPC6 activator – mouse TRPC6 channel activators, primary screen, cell-based, HEK293, membrane potential dye | HEK293-TRPC6 membrane potential dye fluorescence; stronger effect = higher value | B-score at 10 µM | 310,000 compounds, 0.13% hits;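 active = B-score of the integrated fluorescence ratio above library mean plus 3 SD, and starting fluorescence ratio within library mean plus 5 SD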;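 also: higher score means more depolarization so channel activation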
Target sequence (Q61143 whole entry, looked up): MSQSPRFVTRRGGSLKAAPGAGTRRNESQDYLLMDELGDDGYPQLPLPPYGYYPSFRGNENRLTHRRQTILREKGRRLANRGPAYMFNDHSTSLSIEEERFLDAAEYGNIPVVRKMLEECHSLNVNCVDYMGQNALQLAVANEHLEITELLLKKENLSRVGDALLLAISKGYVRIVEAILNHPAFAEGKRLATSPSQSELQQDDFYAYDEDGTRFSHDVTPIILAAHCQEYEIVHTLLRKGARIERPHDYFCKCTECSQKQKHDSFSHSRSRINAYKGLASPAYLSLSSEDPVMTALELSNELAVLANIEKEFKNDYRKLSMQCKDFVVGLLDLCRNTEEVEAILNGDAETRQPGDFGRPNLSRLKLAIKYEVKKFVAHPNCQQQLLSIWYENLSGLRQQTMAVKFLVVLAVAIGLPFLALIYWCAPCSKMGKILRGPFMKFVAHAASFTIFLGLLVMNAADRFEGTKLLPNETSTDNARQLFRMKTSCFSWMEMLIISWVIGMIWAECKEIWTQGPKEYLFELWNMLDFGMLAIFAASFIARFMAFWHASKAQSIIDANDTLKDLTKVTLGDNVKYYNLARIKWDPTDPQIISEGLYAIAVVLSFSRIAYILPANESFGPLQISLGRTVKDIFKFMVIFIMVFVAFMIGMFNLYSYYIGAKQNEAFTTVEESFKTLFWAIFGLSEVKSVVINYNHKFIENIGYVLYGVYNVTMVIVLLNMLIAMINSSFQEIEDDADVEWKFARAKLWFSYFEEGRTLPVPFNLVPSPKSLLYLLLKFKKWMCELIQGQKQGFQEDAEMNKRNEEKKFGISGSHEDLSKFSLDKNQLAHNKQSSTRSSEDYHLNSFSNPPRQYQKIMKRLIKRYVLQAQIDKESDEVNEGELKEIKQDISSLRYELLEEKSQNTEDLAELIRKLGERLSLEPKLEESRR
TRPC4 agonist – activators of mouse TRPC4 channel, primary screen, Fluo4 calcium, HEK293 TRPC4beta/mu-opioid cells. Short transient receptor potential channel 4 (Mus musculus), Q9QUQ5. Fluo4 calcium fluorescence; stronger effect = higher value. B-score at 10 µM. 310,000 compounds, 0.49% hits. AID 2237, 2010;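 active = B-score above 5 SD of library B-scores, and initial fluorescence ratio not above library mean plus 5 SD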;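 also: positive B-score marks a calcium rise read as TRPC4 activation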
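Material: HEK293 stable line with TRPC4beta plus mu-opioid receptor; technique: Fluo4 calcium-sensitive dye fluorescence, kinetic, 1 Hz baseline; timing: Fluo4 dye loading 45 min at room temperature, 110 s recording; controls: assay buffer as low control, maximal DAMGO as high control; read-out: integrated baseline-normalised fluorescence ratio, converted to per-well B score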
TRPC6 inh – mouse TRPC6 channel inhibitors, primary screen, cell-based, HEK293, membrane potential dye. Short transient receptor potential channel 6 (Mus musculus), Q61143. ACh-evoked depolarization; stronger effect = lower value. B-score at 10 µM. 310,000 compounds, 1.1% hits. AID 2553, 2010;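 active = B-score under library mean minus 3 SD, initial fluorescence not abnormally high, positive integrated signal ratio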;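 also: B-score derived from integrated fluorescence ratio over the kinetic read; more negative B-score means stronger inhibition of depolarization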
HEK293 MPD ctr – parental HEK293 membrane potential modulation, confirmation, counter-screen for TRPC6 modulator project, cell-based; shares compounds with TRPC6 inh; membrane potential dye fluorescence; membrane potential signal change, % at 10 µM; 2,400 compounds, 51% hits; AID 488924, 2010;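 active = membrane potential signal moves up or down beyond 5 SD from buffer-only wells, on both duplicate plates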
HEK293 MPD ctr 2 – second check of TRPC6 modulator effects in parental HEK293 cells. inhibition, % at 10 µM. 2,400 compounds, 14% hits. membrane potential dye fluorescence; after compound, maximal acetylcholine stimulation. AID 488926. shares compounds with TRPC6 inh;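 active = membrane potential signal drops by more than 5 SD from the mean control signal, in both duplicate plates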
TRPC4/MOR mod – TRPC4 modulation by TRPC6 hit compounds, confirmation, selectivity assay for TRPC6 modulator project, cell-based, HEK293 TRPC4/mu-opioid, membrane potential dye, mouse; percent change from control (negative = decrease, positive = increase), % at 10 µM; membrane potential fluorescence; AID 488927, 2010; shares compounds with TRPC6 inh; 2,400 compounds, 69% hits;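 active = membrane potential signal moved up or down beyond 5 SD of buffer control wells, in both duplicate plates, actives on both sides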
TRPC4 ctr inh 2 – second check of whether TRPC6 modulators also affect mouse TRPC4; shares compounds with TRPC6 inh; HEK293 TRPC4/mu-opioid, membrane potential dye fluorescence; stimulated with maximal-effect DAMGO; inhibition, % at 10 µM; 2,400 compounds, 55% hits; AID 488928;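 active = drop in membrane potential signal beyond 5 SD of the control wells in both duplicate plates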;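 also: TRPC4 counter screen for TRPC6 hits run under conditions tuned for TRPC6 not TRPC4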
TRPC6 inh conf – mouse TRPC6 channel inhibitors, confirmation, HEK293 cells, membrane potential dye, duplicate; shares compounds with TRPC6 inh; ACh-evoked depolarization; inhibition, % at 10 µM; 3,300 compounds, 43% hits; AID 488960, 2010;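 active = fluorescence ratio falls more than 5 SD below the full-stimulation control mean, in both duplicate runs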;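 also: integrated fluorescence ratio of peak minus minimum over baseline after agonist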
TRPC6 act conf – mouse TRPC6 channel activators, confirmation, HEK293 cells, membrane potential dye, duplicate; shares compounds with TRPC6 inh; HEK293-TRPC6 membrane potential dye fluorescence, FDSS; activation, % at 10 µM; 2,800 compounds, 11% hits; AID 488961, 2010;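 active = ratio signal rise beyond 5 SD above unstimulated control wells' mean, seen in both duplicate runs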
Each line names hits and unclear results; the compound was inactive in the other large screens (follow-up assays come after a bar, where shown). In the library only some 2.5% were active in any assay of this set; here they are far more common.

CN(C)C(CNC(=O)c1cccc(NS(=O)(=O)c2ccc(Br)cc2)c1)c1ccco1 (stereo unspecified)	TRPC6 inh -5.7 (no result: Platelet DG rel) | HEK293 MPD ctr inactive | HEK293 MPD ctr 2 inactive | TRPC4/MOR mod 9.5% | TRPC4 ctr inh 2 inactive | TRPC6 inh conf inactive | TRPC6 act conf inactive
COC(=O)c1sccc1NC(=O)CSc1ccccc1N	none
O=C(NCc1ccncc1)C1CCN(S(=O)(=O)c2ccccc2)CC1	none
Cc1cccn2cc(-c3ccc4c(c3)NC(=O)CO4)nc12	TRPC6 inh -5.93 | HEK293 MPD ctr -84.5% | HEK293 MPD ctr 2 inactive | TRPC4/MOR mod -16.0% | TRPC4 ctr inh 2 inactive | TRPC6 inh conf inactive | TRPC6 act conf inactive
CCOC(=O)c1c(S(=O)(=O)NC2CCN(C(=O)OCC)CC2)c(C)n(C)c1C	none
COc1cc(C(=O)Nc2ccc3c(c2)N(C(=O)CCN(C)C)c2ccccc2CC3)cc(OC)c1OC	TRPC6 inh -8.8 | HEK293 MPD ctr inactive | HEK293 MPD ctr 2 inactive | TRPC4/MOR mod inactive | TRPC4 ctr inh 2 inactive | TRPC6 inh conf 58% | TRPC6 act conf inactive
Cc1cc(-c2nnc(CCC(=O)N(CC3CCC3)CC3CCCO3)o2)no1 (stereo unspecified)	none
CCCCCCOC(=O)C(C#N)c1nc2ccccc2nc1N1CCN(CC)CC1 (stereo unspecified)	TRPC6 inh -5.3 | HEK293 MPD ctr inactive | HEK293 MPD ctr 2 inactive | TRPC4/MOR mod -29% | TRPC4 ctr inh 2 70% | TRPC6 inh conf inactive | TRPC6 act conf inactive
CC(C)c1cc(C(=O)N2CCCC(Nc3ccc(F)cc3)C2)nc(N)n1 (stereo unspecified)	TRPC6 inh -5.9 | HEK293 MPD ctr inactive | HEK293 MPD ctr 2 inactive | TRPC4/MOR mod inactive | TRPC4 ctr inh 2 inactive | TRPC6 inh conf inactive | TRPC6 act conf inactive
CCCCCCCCCn1c2c(c(=N)c3c1CCC3)CCC2	TRPC6 inh -6.3 | HEK293 MPD ctr -169% | HEK293 MPD ctr 2 inactive | TRPC4/MOR mod -21% | TRPC4 ctr inh 2 36% | TRPC6 inh conf inactive | TRPC6 act conf inactive
Cc1cc(C)cc(NC(=O)CS(=O)(=O)c2cccc3nsnc23)c1	none
O=C(Nc1ccc2c(c1)Cc1ccccc1-2)c1cccnc1	none
CC(NC(=O)CNC(=O)c1ccco1)c1ccccc1 (stereo unspecified)	none
Cc1ccc([N+](=O)[O-])c(OCCCN2CCC(Cc3ccccc3)CC2)c1	TRPC6 inh -5.2 | HEK293 MPD ctr inactive | HEK293 MPD ctr 2 inactive | TRPC4/MOR mod inactive | TRPC4 ctr inh 2 73% | TRPC6 inh conf 53% | TRPC6 act conf inactive
Cc1cc(N2CCCC2)nc2ccc(NC(=S)NC(C)C)cc12	none
O=[N+]([O-])c1ccc(NC(=S)NCCc2ccc(F)cc2)cc1	TRPC6 inh -5.3 | HEK293 MPD ctr inactive | HEK293 MPD ctr 2 inactive | TRPC4/MOR mod inactive | TRPC4 ctr inh 2 62% | TRPC6 inh conf inactive | TRPC6 act conf inactive
COc1ccc([N+](=O)[O-])cc1C(=O)NCCOc1ccc(Cl)cc1	none
CCCNC(=O)CSc1nnc(-c2ccccc2Br)n1-c1cccc(C(F)(F)F)c1	none
Cc1nn(C(=O)N2CCOCC2)c(C)c1C	TRPC6 inh -5.5 | HEK293 MPD ctr inactive | HEK293 MPD ctr 2 inactive | TRPC4/MOR mod inactive | TRPC4 ctr inh 2 inactive | TRPC6 inh conf inactive | TRPC6 act conf inactive
COC(=O)CSc1nnc(SCc2ccc(OC)cc2)s1	TRPC6 inh -5.5 | HEK293 MPD ctr inactive | HEK293 MPD ctr 2 inactive | TRPC4/MOR mod inactive | TRPC4 ctr inh 2 inactive | TRPC6 inh conf inactive | TRPC6 act conf inactive
CCOC(=O)c1c(N)sc2c1CCCC2	none
CCc1ccc(-c2ccc(C(=O)C(F)(F)F)[nH]2)cc1	none
COc1ccc(/C=N/Nc2nc(N3CCCC3)nc(N3CCCC3)n2)cc1O	TRPC6 inh -5.5 | HEK293 MPD ctr inactive | HEK293 MPD ctr 2 inactive | TRPC4/MOR mod inactive | TRPC4 ctr inh 2 inactive | TRPC6 inh conf inactive | TRPC6 act conf inactive
COc1ccc(C(=O)O/N=C(\N)c2ccc(Br)cc2)cc1	none
COCC1CCN(C(=O)C2CCC(=O)N(Cc3cccc(F)c3)C2)CC1 (stereo unspecified)	none
COC(=O)c1ccc(CN2CCC(Oc3ccc(C(=O)N4CCCCC4)cc3)CC2)cc1	TRPC6 inh -5.7 | HEK293 MPD ctr 140% | HEK293 MPD ctr 2 inactive | TRPC4/MOR mod 15% | TRPC4 ctr inh 2 inactive | TRPC6 inh conf 46%
